Experimental findings from ChEMBL document CHEMBL4732058, “Development of pyrene-based fluorescent ether lipid as inhibitor of SK3 ion channels” (Eur J Med Chem, 2021) are described below.

Data set [1] addresses Small conductance calcium-activated potassium channel protein 3 (Homo sapiens) (UniProt Q9UGI6). The data set can be described thus: Inhibition of SK3 (unknown origin) assessed as reduction in SK3 expression in presence of proteinase K. In a few lines:
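Cell-surface expression by proteinase K cleavage: cells incubated with or without […] proteinase K at 37 °C for 30 min, quenched with ice-cold PBS with 6 mM PMSF and 25 mM EDTA; western blot, full-length SK3 75 kDa, surface-cleaved band 55 kDa.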

For data set [2], the system named is MDA-MB-435. In words: Inhibition of cell migration in human MDA-MB-435 cells expressing SK3 channel at 0.3 uM measured after 24 hrs. The format is functional. The method in brief:
(§1)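 Transwell migration through […] pore inserts in 24-well plates, using MDA-MB-435s expressing endogenous SK3 (SK3+) or not (SK3-); DMSO stock 10 mM. Results relative to control, mean ± S.E.M.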

For data set [3], the system named is MDA-MB-435. In words: Inhibition of cell migration in human MDA-MB-435 cells at 1 uM measured after 24 hrs. The data set is classed as functional, cell-based. The method in brief: as §1
Data set [4] in a line: Fluorescence property of compound in preformed egg-PC based liposomes assessed as liposomal integration at 0.2 uM by fluorescence spectra analysis. The settings on record: artificial membrane. The data set is classed as physicochemical. In a few lines:
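Post-insertion: compound from methanol stock (50 mM) added to preformed, sonicated egg-PC liposomes; final compound 0.2 at lipid 8 or 40 (lipid/compound ratios 40 or 200).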

A short description of data set [5]: Fluorescence property of compound in egg-PC based liposomes assessed as liposomal integration at 0.2 uM added before liposome formation by fluorescence spectra analysis. The settings on record: artificial membrane. The data set is classed as physicochemical. In a few lines:
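Pre-insertion: methanol stock (50 mM) added to egg-PC lipids before solvent evaporation, then liposomes formed; final compound 0.2 at lipid 8 or 40 (lipid/compound ratios 40 or 200).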

A short description of data set [6]: Drug uptake in human MDA-MB-231 cells at 1 uM after 2 hrs by fluorescence imaging analysis. The format is ADME, cell-based. Conditions: mda-mb-231, 2 h. In a few lines: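 Breast cancer cells seeded at 100.000 per 35 mm dish in serum-supplemented DMEM, treated 24 h after seeding; medium swapped to serum-free DMEM before adding compound. Wide-field microscope, 20× oil objective, excitation 340 nm, excimer emission imaged 468–552 nm; same field imaged every 15 min from 60 to 165 min after addition.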

The test system of data set [7] is MDA-MB-435. The data set can be described thus: Inhibition of cell migration in human MDA-MB-435 cells expressing SK3 channel at 1 uM measured after 24 hrs. The data set is classed as functional. The method in brief: as §1
Data set [8] concerns MDA-MB-435. In words: Cytotoxicity against human MDA-MB-435 cells at 1 uM incubated for 48 hrs by MTT assay. The settings on record: mda-mb-435, 48 h. The format is cell-based.
Data set [9] can be described thus: Drug uptake in plasma membrane of human MDA-MB-231 cells at 1 uM measured after 45 mins by fluorescence imaging analysis. The data set is classed as ADME, cell membranes, Cell membrane. The settings on record: mda-mb-231, 0.75 h.
The target in data set [10] is Small conductance calcium-activated potassium channel protein 3 (Rattus norvegicus) (UniProt P70605). In words: Inhibition of recombinant rat SK3 expressed in HEK293T cells assessed as reduction in channel current at 10 uM and holding potential at 0 mV by whole cell patch clamp method relative to control. The data set is classed as cell-based. On the technique in general: Patch clamp records ionic current or voltage across a cell membrane.

Data set [11] shares this target. In words: Inhibition of recombinant rat SK3 expressed in HEK293 cells assessed as reduction in channel current at 10 uM and holding potential at 0 mV by whole cell patch clamp method relative to control. The data set is classed as cell-based.

Calls of active or inactive are those of the source. The rule behind the calls is not given here.

Chain of Small conductance calcium-activated potassium channel protein 3 (Rattus norvegicus) (P70605 whole entry): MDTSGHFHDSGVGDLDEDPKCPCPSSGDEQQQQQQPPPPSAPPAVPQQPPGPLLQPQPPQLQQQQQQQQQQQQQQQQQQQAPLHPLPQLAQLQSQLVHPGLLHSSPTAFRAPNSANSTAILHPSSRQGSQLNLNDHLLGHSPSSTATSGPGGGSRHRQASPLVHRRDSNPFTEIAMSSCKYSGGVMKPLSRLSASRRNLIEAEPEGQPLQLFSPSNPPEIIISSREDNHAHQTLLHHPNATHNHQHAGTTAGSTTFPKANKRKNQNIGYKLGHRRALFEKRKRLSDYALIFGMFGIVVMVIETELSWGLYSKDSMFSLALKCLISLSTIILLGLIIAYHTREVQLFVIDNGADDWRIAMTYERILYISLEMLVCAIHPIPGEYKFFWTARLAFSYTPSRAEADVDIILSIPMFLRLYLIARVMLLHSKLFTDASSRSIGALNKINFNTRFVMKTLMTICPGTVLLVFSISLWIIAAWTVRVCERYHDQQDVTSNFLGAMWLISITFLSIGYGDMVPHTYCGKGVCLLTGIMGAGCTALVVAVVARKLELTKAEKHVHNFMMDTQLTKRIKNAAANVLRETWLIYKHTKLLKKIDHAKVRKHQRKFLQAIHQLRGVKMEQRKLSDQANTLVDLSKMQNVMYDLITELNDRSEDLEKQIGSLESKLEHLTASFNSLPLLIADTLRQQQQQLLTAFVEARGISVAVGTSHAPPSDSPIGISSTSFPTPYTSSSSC
Chain of Small conductance calcium-activated potassium channel protein 3 (Homo sapiens) (Q9UGI6 whole entry): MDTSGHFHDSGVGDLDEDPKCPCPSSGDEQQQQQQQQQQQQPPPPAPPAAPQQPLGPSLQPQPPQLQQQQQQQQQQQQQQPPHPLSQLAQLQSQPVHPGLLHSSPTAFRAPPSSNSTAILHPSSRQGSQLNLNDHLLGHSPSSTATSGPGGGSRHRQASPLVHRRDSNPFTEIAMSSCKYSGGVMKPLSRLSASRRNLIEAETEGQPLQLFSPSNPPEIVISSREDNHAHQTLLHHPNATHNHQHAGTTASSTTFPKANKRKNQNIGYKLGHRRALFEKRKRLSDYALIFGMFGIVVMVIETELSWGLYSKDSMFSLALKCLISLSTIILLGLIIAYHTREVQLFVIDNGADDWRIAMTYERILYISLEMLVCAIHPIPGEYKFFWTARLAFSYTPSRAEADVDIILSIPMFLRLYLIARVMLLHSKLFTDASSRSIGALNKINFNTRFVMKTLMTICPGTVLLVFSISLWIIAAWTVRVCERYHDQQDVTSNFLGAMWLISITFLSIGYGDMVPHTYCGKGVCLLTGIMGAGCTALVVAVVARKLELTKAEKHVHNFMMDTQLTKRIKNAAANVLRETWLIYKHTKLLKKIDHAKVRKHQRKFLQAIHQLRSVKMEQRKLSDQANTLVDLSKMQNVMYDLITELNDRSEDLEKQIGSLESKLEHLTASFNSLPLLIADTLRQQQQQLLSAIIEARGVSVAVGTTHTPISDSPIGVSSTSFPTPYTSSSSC

As a reminder, the inhibition is the drop in the measured response relative to a control, in per cent. In the case of `COC(COCCCCCCCCCCCc1ccc2ccc3cccc4ccc1c2c34)CO[C@@H]1O[C@H](CO)[C@@H](O[C@@H]2O[C@H](CO)[C@H](O)[C@H](O)[C@H]2O)[C@H](O)[C@H]1O` (mixture of isomers), the inhibition result (in [1]; in the data set with MDA-MB-435 [2]; in the data set on MDA-MB-435 [3]) was “inactive” each time. The Activity entry in [4] was “Active”; in data set [5], “Active”; with MDA-MB-435 [8] it was “Non-Toxic”. The Drug uptake result in data set [6] and in [9] was “Active” each time. Besides, the inhibition at 1 µM with MDA-MB-435 [7] was -32.5%.

As for `COC(COCCCCc1ccc2ccc3cccc4ccc1c2c34)CO[C@@H]1O[C@H](CO)[C@@H](O[C@@H]2O[C@H](CO)[C@H](O)[C@H](O)[C@H]2O)[C@H](O)[C@H]1O` (mixture of isomers), the Activity entry in data set [4] was “Not Active”; in [5], “Not Active”; with MDA-MB-435 [8], “Non-Toxic”. Further, the inhibition result in data set [10] was “inactive”.

On to `COC(COCCCCCCCCCCCCCCCCc1ccc2ccc3cccc4ccc1c2c34)CO[C@@H]1O[C@H](CO)[C@@H](O[C@@H]2O[C@H](CO)[C@H](O)[C@H](O)[C@H]2O)[C@H](O)[C@H]1O` (mixture of isomers), for which the Activity entry in data set [4] is reported as “Active”; in data set [5], “Active”; in the data set on MDA-MB-435 [8], “Non-Toxic”. The inhibition entry in data set [10] is “inactive”.

As to `CCCCCCCCCCCCCCCCOCC(CO[C@@H]1O[C@H](CO)[C@@H](O[C@@H]2O[C@H](CO)[C@H](O)[C@H](O)[C@H]2O)[C@H](O)[C@H]1O)OC` (stereo not given in full), the inhibition entry in data set [1] was “inactive”. Also, the inhibition at 0.3 µM in the data set on MDA-MB-435 [2] amounted to 50%. Besides, the inhibition in data set [11] turned out to be 73%.
